Measurements as given in ChEMBL document CHEMBL2331265, “Physangulidine A, a withanolide from Physalis angulata, perturbs the cell cycle and induces cell death by apoptosis in prostate cancer cells” (2013).
Activity calls are given as the source filed them. The calls are words filed in the database; no cut-off is given here.

Experiments:
DU-145 [1] = assay: Inhibition of mitosis in human DU145 cells assessed as condensed chromosomes and mitotic spindles formation at 10 uM after 24 hrs by fluorescent microscopy; assay type: functional, cell-based
In short: (§1)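 DU145 plated at 2.5 × 10^4 on glass coverslips, 18 h. Then 10 μM compound for 24 or 48 h, or DMSO for 48 h. Fixed in 4% paraformaldehyde, permeabilized with 0.1% Triton X-100, blocked with 3% BSA. Stained with Alexa Fluor 488 anti-α-tubulin (60 min) and DAPI, then imaged by confocal microscopy for aberrant mitotic figures.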

PC-3 [2] = assay: Induction of apoptosis in human PC3 cells assessed as caspase-3 activation at 10 uM after 24 to 72 hrs by immunoblotting; assay type: functional, cell-based
In short: (§2)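 Cells treated with 10 μM compound or DMSO over a time course. Lysed in Tris/NaCl/EDTA/deoxycholate/IGEPAL buffer, pH 7.5, with protease and phosphatase inhibitors. Protein measured by BCA and equal amounts immunoblotted. Membranes blocked in 5% milk, then probed overnight at 4 °C with anti-PARP-1 (200 ng/mL; full length 116 kDa, cleaved 89 kDa) or anti-cleaved caspase-3 (1:1000). GAPDH loading control, chemiluminescent detection.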

DU-145 [3] = assay: Induction of apoptosis in human DU145 cells assessed as early apoptotic cells at 10 uM after 72 hrs using annexin V and propidium iodide staining by flow cytometric analysis relative to control; assay type: functional
In short: (§3)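 DU145 plated at 2 × 10^5 per well and adhered 18 h. Then 5 or 10 μM compound, DMSO or untreated, for 24, 48 or 72 h. Trypsinized, PBS-washed, stained with annexin V-FITC plus propidium iodide. By flow cytometry, quadrants scored as viable, apoptotic (annexin+/PI−), necrotic (PI+ only) or late apoptotic/necrotic (double positive).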

DU-145 [4] = assay: Induction of apoptosis in human DU145 cells assessed as caspase-3 activation at 10 uM after 24 hrs by immunoblotting; assay type: functional, cell-based; in short: as §2
DU-145 [5] = assay: Induction of apoptosis in human DU145 cells assessed as viable cells at 10 uM after 72 hrs using annexin V and propidium iodide staining by flow cytometric analysis relative to control; assay type: functional; conditions: DU-145, 72 h, read-out: Activity; in short: as §3
DU-145 [6] = assay: Cell cycle arrest in human DU145 cells assessed as accumulation at G1 phase at 10 uM after 48 hrs using propidium iodide staining by flow cytometry (reference value: 37%); assay type: functional
DU-145 [7] = assay: Induction of apoptosis in human DU145 cells assessed as late apoptotic cells at 10 uM after 72 hrs using annexin V and propidium iodide staining by flow cytometric analysis relative to control; assay type: functional; in short: as §3
DU-145 [8] = assay: Antiproliferative activity against human DU145 cells at 10 uM; assay type: functional, cell-based
In short: (§4)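 DU145 in DMEM and PC3 in F-12K, each with 10% FBS and penicillin/streptomycin, at 37 °C, 5% CO2. Compound added directly to the medium. Antiproliferative activity read after three days of treatment.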

DU-145 [9] = assay: Induction of apoptosis in human DU145 cells using annexin V and propidium iodide staining at 5 uM after 48 hrs by flow cytometric analysis; assay type: functional; in short: as §3
DU-145 [10] = assay: Induction of apoptosis in human DU145 cells assessed as early apoptotic cells at 10 uM after 24 hrs using annexin V and propidium iodide staining by flow cytometric analysis relative to control; assay type: functional; in short: as §3
DU-145 [11] = assay: Cell cycle arrest in human DU145 cells assessed as accumulation at G2/M phase at 10 uM after 48 hrs using propidium iodide staining by flow cytometry (reference value: 36%); assay type: functional
PC-3 [12] = assay: Induction of apoptosis in human PC3 cells assessed as DNA fragmentation formation at 10 uM after 48 to 72 hrs […]; assay type: functional, cell-based
In short: (§5)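 Cells (2 × 10^6, adherent plus floating) collected after 10 μM compound or DMSO. Lysed in 1% NP-40/EDTA/Tris, treated with RNase A (1 h, 37 °C) then proteinase K (1 h, 50 °C). Phenol–chloroform extracted, precipitated with isopropanol. Run on a 1.8% agarose gel, ethidium bromide stained, UV read for the oligonucleosomal DNA ladder.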

DU-145 [13] = assay: Induction of apoptosis in human DU145 cells assessed as viable cells at 10 uM after 24 hrs using annexin V and propidium iodide staining by flow cytometric analysis relative to control; assay type: functional; conditions: DU-145, 24 h, read-out: Activity; in short: as §3
DU-145 [14] = assay: Induction of apoptosis in human DU145 cells assessed as viable cells at 10 uM after 48 hrs using annexin V and propidium iodide staining by flow cytometric analysis relative to control; assay type: functional; conditions: DU-145, 48 h, read-out: Activity; in short: as §3
DU-145 [15] = assay: Cell cycle arrest in human DU145 cells assessed as accumulation at G2/M phase at 10 uM after 24 hrs using propidium iodide staining by flow cytometry (reference value: 31%); assay type: functional
PC-3 [16] = assay: Antiproliferative activity against human PC3 cells at 10 uM; assay type: functional, cell-based; in short: as §4
DU-145 [17] = assay: Induction of apoptosis in human DU145 cells assessed as late apoptotic cells at 10 uM after 48 hrs using annexin V and propidium iodide staining by flow cytometric analysis relative to control; assay type: functional; in short: as §3
DU-145 [18] = assay: Induction of apoptosis in human DU145 cells assessed as late apoptotic cells at 10 uM after 24 hrs using annexin V and propidium iodide staining by flow cytometric analysis relative to control; assay type: functional; in short: as §3
DU-145 [19] = assay: Induction of apoptosis in human DU145 cells using annexin V and propidium iodide staining at 5 uM after 24 hrs by flow cytometric analysis; assay type: functional; in short: as §3
PC-3 [20] = assay: Inhibition of colony formation in human PC3 cells at 2.5 to 10 uM after 10 days by clonogenic assay; assay type: functional, cell-based
In short: (§6)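 DU145 or PC3 plated at 3 × 10^2 per well and adhered 18 h. Then 2.5, 5 or 10 μM compound, DMSO or medium alone. Grown 10 days until colonies were visible. Colonies fixed in 4% paraformaldehyde and stained with 0.25% crystal violet in 25% methanol.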

DU-145 [21] = assay: Inhibition of colony formation in human DU145 cells at 2.5 to 10 uM after 10 days by clonogenic assay; assay type: functional, cell-based; in short: as §6
DU-145 [22] = assay: Induction of apoptosis in human DU145 cells assessed as early apoptotic cells at 10 uM after 48 hrs using annexin V and propidium iodide staining by flow cytometric analysis relative to control; assay type: functional; in short: as §3
PC-3 [23] = assay: Induction of apoptosis in human PC3 cells assessed as PARP-1 cleavage at 10 uM after 24 to 72 hrs by immunoblotting; assay type: functional, cell-based; in short: as §2
DU-145 [24] = assay: Induction of cell death in human DU145 cells at 10 uM after 72 hrs by trypan blue exclusion assay; assay type: functional
In short: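 DU145 left untreated, or given 10 μM compound or DMSO, for 72 h. All adherent and floating cells harvested, stained with trypan blue and counted at once. Result is % blue (nonviable) cells, mean of three independent experiments with standard error.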

DU-145 [25] = assay: Induction of apoptosis in human DU145 cells assessed as DNA fragmentation formation at 10 uM after 48 to 72 hrs […]; assay type: functional, cell-based; in short: as §5
DU-145 [26] = assay: Induction of apoptosis in human DU145 cells assessed as necrotic cells at 10 uM after 24 hrs using annexin V and propidium iodide staining by flow cytometric analysis relative to control; assay type: functional; in short: as §3
DU-145 [27] = assay: Induction of apoptosis in human DU145 cells assessed as PARP-1 cleavage at 10 uM after 24 hrs by immunoblotting; assay type: functional, cell-based; in short: as §2
DU-145 [28] = assay: Induction of apoptosis in human DU145 cells assessed as PARP-1 cleavage at 10 uM after 48 to 72 hrs by immunoblotting; assay type: functional, cell-based; in short: as §2
DU-145 [29] = assay: Cell cycle arrest in human DU145 cells assessed as accumulation at G1 phase at 10 uM after 24 hrs using propidium iodide staining by flow cytometry (reference value: 39%); assay type: functional
DU-145 [30] = assay: Induction of apoptosis in human DU145 cells assessed as caspase-3 activation at 10 uM after 48 to 72 hrs by immunoblotting; assay type: functional, cell-based; in short: as §2
DU-145 [31] = assay: Induction of apoptosis in human DU145 cells using annexin V and propidium iodide staining at 5 uM after 72 hrs by flow cytometric analysis; assay type: functional; in short: as §3
DU-145 [32] = assay: Antiproliferative activity against human DU145 cells by SRB assay; assay type: functional
DU-145 [33] = assay: Induction of apoptosis in human DU145 cells assessed as necrotic cells at 10 uM after 48 hrs using annexin V and propidium iodide staining by flow cytometric analysis relative to control; assay type: functional; in short: as §3
DU-145 [34] = assay: Cell cycle arrest in human DU145 cells assessed as accumulation at S phase at 10 uM after 24 hrs using propidium iodide staining by flow cytometry (reference value: 28%); assay type: functional
DU-145 [35] = assay: Cell cycle arrest in human DU145 cells assessed as accumulation at S phase at 10 uM after 48 hrs using propidium iodide staining by flow cytometry (reference value: 25%); assay type: functional
DU-145 [36] = assay: Induction of apoptosis in human DU145 cells assessed as necrotic cells at 10 uM after 72 hrs using annexin V and propidium iodide staining by flow cytometric analysis relative to control; assay type: functional; in short: as §3
DU-145 [37] = assay: Inhibition of mitosis in human DU145 cells assessed as abnormal mitosis at 10 uM after 48 hrs by fluorescent microscopy; assay type: functional, cell-based; in short: as §1

C[C@@H]1CC[C@H]2[C@H]3[C@H](O[C@]4([C@]5(O)CC6(C)C(=O)OC5C[C@@]6(C)O)CC[C@@]31O4)[C@H]1O[C@]13CC=CC(=O)[C@]23C [PHYSANGULIDINE A]
inhibition (DU-145 [1]): Active
Activity (PC-3 [2]): Active
Activity (DU-145 [3]): 46.4%
Activity (DU-145 [4]): inactive
viability at 10 µM (DU-145 [5]): 24.9%
Activity (DU-145 [6]): 7%
Activity (DU-145 [7]): 28.4%
inhibition (DU-145 [8]): Active
Activity (DU-145 [9]): 9.2%
Activity (DU-145 [10]): 7.44%
Activity (DU-145 [11]): 66%
Activity (PC-3 [12]): Active
viability at 10 µM (DU-145 [13]): 88.1%
viability at 10 µM (DU-145 [14]): 53.2%
Activity (DU-145 [15]): 49%
inhibition (PC-3 [16]): Active
Activity (DU-145 [17]): 13.9%
Activity (DU-145 [18]): 3.71%
Activity (DU-145 [19]): 5.2%
inhibition (PC-3 [20]): Active
inhibition (DU-145 [21]): Active
Activity (DU-145 [22]): 32.3%
Activity (PC-3 [23]): Active
Activity (DU-145 [24]): 90%
Activity (DU-145 [25]): Active
Activity (DU-145 [26]): 0.77%
Activity (DU-145 [27]): inactive
Activity (DU-145 [28]): Active
Activity (DU-145 [29]): 8%
Activity (DU-145 [30]): Active
Activity (DU-145 [31]): 11.5%
GI50 (DU-145 [32]): 3.6 µM
Activity (DU-145 [33]): 0.604%
Activity (DU-145 [34]): 37%
Activity (DU-145 [35]): 12%
Activity (DU-145 [36]): 0.308%
inhibition (DU-145 [37]): Active
